Tests used:
[1] = biological target: Integrin alpha-V/beta-1 (Homo sapiens, UniProt P05556+P06756); test: Inhibition of integrin alphaVbeta1 (unknown origin)-mediated CHO cell adhesion to fibronectin preincubated for 15 to 30 mins followed by 60 min incubation for adhesion by crystal violet staining based cell adhesion assay
Summary of the method: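 α5-deficient CHO cells engineered to express αvβ1 were tested for adhesion to fibronectin (0.3 mg/ml). Values reported as pIC50 (–logIC50, M) with standard deviation, n=3.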

[2] = biological target: Integrin alpha-V/beta-3 (Homo sapiens, UniProt P05106+P06756); test: Inhibition of human integrin alphaVbeta3-mediated human SW480 cell adhesion to fibrinogen preincubated for 15 to 30 mins followed by 60 min incubation for adhesion by crystal violet staining based cell adhesion assay
Integrin alpha-V/beta-3, sequence (P05106 27-788 limits assumed): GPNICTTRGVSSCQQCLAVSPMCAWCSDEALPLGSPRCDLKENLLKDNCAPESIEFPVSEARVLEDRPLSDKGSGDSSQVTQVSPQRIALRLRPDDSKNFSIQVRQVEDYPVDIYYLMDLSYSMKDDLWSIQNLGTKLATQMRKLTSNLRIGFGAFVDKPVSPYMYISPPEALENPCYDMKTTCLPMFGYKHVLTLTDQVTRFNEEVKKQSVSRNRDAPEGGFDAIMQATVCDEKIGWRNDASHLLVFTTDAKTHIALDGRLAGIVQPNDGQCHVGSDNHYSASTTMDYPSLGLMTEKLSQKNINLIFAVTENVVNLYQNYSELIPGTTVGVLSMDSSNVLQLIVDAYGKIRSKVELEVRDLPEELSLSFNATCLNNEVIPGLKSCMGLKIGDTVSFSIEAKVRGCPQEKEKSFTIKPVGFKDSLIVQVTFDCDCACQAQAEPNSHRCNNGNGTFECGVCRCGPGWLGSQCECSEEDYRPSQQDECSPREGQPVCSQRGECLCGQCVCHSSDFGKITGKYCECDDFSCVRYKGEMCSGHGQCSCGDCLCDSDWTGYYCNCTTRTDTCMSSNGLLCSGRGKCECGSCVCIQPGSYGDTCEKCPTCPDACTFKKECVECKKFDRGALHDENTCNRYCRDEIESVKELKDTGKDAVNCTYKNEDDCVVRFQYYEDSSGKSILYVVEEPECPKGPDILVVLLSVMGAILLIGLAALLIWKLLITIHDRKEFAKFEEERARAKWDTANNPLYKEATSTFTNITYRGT
Integrin alpha-V/beta-3, sequence (P06756 31-889 limits assumed): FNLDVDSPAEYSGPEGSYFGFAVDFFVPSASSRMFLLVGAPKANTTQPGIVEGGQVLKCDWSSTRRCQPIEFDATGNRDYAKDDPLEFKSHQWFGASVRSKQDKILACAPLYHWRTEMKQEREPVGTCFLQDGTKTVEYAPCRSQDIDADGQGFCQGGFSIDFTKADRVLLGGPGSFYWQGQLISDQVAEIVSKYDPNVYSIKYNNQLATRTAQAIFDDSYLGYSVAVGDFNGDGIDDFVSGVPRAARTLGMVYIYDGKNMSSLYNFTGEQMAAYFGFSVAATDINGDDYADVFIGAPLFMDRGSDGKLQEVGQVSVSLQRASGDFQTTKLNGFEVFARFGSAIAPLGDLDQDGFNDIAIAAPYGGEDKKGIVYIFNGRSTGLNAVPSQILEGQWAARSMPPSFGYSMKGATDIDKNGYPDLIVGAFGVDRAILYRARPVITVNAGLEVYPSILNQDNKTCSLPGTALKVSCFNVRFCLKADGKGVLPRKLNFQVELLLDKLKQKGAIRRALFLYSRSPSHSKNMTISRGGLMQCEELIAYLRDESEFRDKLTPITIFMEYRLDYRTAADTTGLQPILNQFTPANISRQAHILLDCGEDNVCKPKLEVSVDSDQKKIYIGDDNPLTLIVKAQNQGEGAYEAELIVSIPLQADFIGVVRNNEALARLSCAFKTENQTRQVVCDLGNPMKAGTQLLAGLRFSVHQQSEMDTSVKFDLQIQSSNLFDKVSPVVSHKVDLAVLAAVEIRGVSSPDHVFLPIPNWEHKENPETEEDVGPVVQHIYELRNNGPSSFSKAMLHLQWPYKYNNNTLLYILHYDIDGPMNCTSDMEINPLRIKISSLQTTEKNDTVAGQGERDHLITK
Integrin alpha-V/beta-3, sequence (P06756 891-1048 limits assumed): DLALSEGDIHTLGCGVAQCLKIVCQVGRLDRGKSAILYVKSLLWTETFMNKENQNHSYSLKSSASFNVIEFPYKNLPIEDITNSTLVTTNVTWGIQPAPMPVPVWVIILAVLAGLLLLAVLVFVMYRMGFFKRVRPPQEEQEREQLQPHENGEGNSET
Summary of the method: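 Adhesion of SW480 cells transfected with human β3 to fibrinogen (1 mg/ml), isolating αvβ3. Values reported as pIC50 (–logIC50, M) with standard deviation, n=3.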

[3] = biological target: Integrin alpha-V/beta-5 (Homo sapiens, UniProt P06756+P18084); test: Inhibition of human wild type integrin alphaVbeta5-mediated human SW480 cell adhesion to vitronectin preincubated for 15 to 30 mins followed by 60 min incubation for adhesion by crystal violet staining based cell adhesion assay
Integrin alpha-V/beta-5, sequence (P06756 31-889 limits assumed): as the sequence (P06756 31-889 limits assumed) above
Integrin alpha-V/beta-5, sequence (P06756 891-1048 limits assumed): as the sequence (P06756 891-1048 limits assumed) above
Integrin alpha-V/beta-5, sequence (P18084 24-799 limits assumed): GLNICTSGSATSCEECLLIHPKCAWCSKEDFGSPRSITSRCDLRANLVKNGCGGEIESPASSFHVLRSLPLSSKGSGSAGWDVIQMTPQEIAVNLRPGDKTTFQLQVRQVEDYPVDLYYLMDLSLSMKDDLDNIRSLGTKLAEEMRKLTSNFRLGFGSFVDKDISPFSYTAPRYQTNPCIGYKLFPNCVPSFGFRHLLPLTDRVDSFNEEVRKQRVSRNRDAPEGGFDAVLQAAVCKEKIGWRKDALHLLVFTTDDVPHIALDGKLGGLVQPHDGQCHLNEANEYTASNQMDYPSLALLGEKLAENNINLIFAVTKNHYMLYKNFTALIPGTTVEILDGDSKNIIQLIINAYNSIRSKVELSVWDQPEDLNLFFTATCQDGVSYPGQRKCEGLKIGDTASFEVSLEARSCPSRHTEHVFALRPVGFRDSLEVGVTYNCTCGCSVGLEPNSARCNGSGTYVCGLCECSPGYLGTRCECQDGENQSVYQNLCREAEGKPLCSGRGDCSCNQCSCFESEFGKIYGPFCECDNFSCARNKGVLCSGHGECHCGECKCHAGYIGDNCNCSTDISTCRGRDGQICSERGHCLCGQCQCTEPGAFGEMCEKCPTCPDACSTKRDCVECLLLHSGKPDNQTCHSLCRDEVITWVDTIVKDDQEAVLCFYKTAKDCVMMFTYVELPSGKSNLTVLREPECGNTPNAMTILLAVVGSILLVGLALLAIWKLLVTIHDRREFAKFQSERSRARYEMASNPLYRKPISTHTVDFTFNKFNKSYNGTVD
Summary of the method: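 Wild-type SW480 cells adhering to vitronectin (0.1 mg/ml) served to isolate αvβ5. Values reported as pIC50 (–logIC50, M) with standard deviation, n=3.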

[4] = biological target: Integrin alpha-V/beta-8 (Homo sapiens, UniProt P06756+P26012); test: Inhibition of human integrin alphaVbeta8-mediated human SNB19 cell adhesion to recombinant human TGFbeta1 LAP preincubated for 15 to 30 mins followed by 60 min incubation for adhesion by crystal violet staining based cell adhesion assay; parameters: species or system SNB-19
Summary of the method: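 The αvβ8-expressing glioma line SNB19 was tested for adhesion to recombinant human TGFβ1 LAP (1 mg/ml). Values reported as pIC50 (–logIC50, M) with standard deviation, n=3.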

[5] = biological target: Integrin alpha-5/beta-1 (Homo sapiens, UniProt P05556+P08648); test: Inhibition of human integrin alpha5beta1-mediated human SW480 cell adhesion to fibronectin preincubated for 15 to 30 mins followed by 60 min incubation for adhesion by crystal violet staining based cell adhesion assay
Integrin alpha-5/beta-1, sequence (P05556 21-798 limits assumed): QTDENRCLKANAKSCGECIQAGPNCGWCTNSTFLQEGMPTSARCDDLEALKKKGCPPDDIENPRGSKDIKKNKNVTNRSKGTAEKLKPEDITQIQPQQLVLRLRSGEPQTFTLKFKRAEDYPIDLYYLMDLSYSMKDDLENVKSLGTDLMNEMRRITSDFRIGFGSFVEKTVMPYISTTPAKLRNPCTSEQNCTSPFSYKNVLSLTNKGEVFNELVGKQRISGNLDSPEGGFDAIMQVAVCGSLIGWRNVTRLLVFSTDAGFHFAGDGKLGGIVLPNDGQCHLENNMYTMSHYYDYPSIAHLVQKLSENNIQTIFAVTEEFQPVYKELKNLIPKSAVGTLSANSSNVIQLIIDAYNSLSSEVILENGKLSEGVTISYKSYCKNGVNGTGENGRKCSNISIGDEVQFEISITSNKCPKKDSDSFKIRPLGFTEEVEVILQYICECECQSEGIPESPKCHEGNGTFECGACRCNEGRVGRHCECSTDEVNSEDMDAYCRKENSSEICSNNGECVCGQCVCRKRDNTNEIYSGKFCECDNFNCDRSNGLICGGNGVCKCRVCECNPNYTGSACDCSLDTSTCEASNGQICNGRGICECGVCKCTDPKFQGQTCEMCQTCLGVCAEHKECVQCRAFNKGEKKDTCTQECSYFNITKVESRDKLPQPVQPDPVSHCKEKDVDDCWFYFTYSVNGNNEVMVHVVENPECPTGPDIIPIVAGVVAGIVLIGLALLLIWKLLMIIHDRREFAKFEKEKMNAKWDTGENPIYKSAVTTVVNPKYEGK
Integrin alpha-5/beta-1, sequence (P08648 42-894 limits assumed): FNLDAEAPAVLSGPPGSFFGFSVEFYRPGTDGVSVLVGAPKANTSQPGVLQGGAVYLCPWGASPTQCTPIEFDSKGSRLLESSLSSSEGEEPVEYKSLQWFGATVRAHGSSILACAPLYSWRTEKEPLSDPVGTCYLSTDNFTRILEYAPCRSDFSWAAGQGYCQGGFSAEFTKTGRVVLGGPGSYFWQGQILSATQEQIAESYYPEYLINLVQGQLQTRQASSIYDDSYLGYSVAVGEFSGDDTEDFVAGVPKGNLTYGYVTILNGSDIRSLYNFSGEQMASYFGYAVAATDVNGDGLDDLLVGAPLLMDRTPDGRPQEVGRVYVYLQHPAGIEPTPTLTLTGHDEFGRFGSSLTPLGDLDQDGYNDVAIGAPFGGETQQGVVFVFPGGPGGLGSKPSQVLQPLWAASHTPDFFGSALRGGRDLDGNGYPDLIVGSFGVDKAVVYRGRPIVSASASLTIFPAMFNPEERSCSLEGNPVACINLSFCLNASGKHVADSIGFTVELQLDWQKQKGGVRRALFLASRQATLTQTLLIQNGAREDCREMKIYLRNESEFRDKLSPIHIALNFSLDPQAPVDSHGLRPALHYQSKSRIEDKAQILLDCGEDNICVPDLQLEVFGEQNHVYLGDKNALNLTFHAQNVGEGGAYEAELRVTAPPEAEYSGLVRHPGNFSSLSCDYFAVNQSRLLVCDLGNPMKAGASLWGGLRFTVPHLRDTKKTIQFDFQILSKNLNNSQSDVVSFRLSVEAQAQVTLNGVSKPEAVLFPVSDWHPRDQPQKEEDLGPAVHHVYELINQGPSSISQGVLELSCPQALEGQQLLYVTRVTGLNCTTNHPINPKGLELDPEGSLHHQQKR
Integrin alpha-5/beta-1, sequence (P08648 895-1049 limits assumed): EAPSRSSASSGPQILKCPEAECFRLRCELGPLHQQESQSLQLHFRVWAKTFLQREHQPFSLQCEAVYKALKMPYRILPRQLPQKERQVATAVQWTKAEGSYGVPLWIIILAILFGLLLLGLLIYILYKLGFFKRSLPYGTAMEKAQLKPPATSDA
Summary of the method: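 Colon carcinoma SW480 cells plated on fibronectin (0.3 mg/ml) to isolate α5β1-dependent adhesion. Values reported as pIC50 (–logIC50, M) with standard deviation, n=3.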

Integrin alpha-V/beta-1, sequence (P05556 21-798 limits assumed): as the sequence (P05556 21-798 limits assumed) above
Integrin alpha-V/beta-1, sequence (P06756 31-889 limits assumed): as the sequence (P06756 31-889 limits assumed) above
Integrin alpha-V/beta-1, sequence (P06756 891-1048 limits assumed): as the sequence (P06756 891-1048 limits assumed) above

Row | Structure (SMILES) | IC50 ([1]; read-out: IC50) | further results
1 | O=C(CCCCNC1=NCCCN1)Nc1ccc(C[C@H](NC(=O)[C@@H]2CCCN2S(=O)(=O)c2ccccc2)C(=O)O)cc1 | 2 nM | 
2 | N=C(N)NCCCCC(=O)Nc1ccc(C[C@H](NC(=O)[C@@H]2CCCN2S(=O)(=O)c2ccccc2)C(=O)O)cc1 | 0.63 nM | IC50 [2]: > 10000 nM; IC50 [3]: > 10000 nM; IC50 [4]: > 10000 nM; IC50 [5]: > 10000 nM
3 | N=C(N)NC12CC3CC(C1)CC(C(=O)Nc1ccc(C[C@H](NC(=O)[C@@H]4CCCN4S(=O)(=O)c4ccccc4)C(=O)O)cc1)(C3)C2 | 2500 nM | 
4 | N=C(N)NCCCCC(=O)Nc1ccc(C[C@H](NC(=O)[C@@H]2CCCN2S(=O)(=O)c2cccs2)C(=O)O)cc1 | 50 nM | 
5 | N=C(N)NCCCC(=O)Nc1ccc(C[C@H](NC(=O)[C@@H]2CCCN2S(=O)(=O)c2ccccc2)C(=O)O)cc1 | 0.02 nM | 
6 | N=C(N)NCCCCC(=O)Nc1ccc(C[C@H](NC(=O)[C@@H]2C[C@@H](F)CN2S(=O)(=O)c2ccccc2)C(=O)O)cc1 | 0.5 nM | 
7 | N=C(N)NCCCCC(=O)Nc1ccc(C[C@H](NC(=O)[C@@H]2CCCCN2S(=O)(=O)c2ccccc2)C(=O)O)cc1 | 0.31 to 0.32 nM | IC50 ([1]; read-out: pIC50 (converted)): 0.316 nM; IC50 [2]: 4000 nM; IC50 [3]: 160 nM; IC50 [4]: 2000 nM; IC50 [5]: 3200 nM
8 | Cc1cc(C)cc(S(=O)(=O)N2CCC[C@H]2C(=O)N[C@@H](Cc2ccc(NC(=O)CCCNC(=N)N)cc2)C(=O)O)c1 | 790 nM | 
9 | N=C(N)NCCCCC(=O)Nc1ccc(C[C@H](NC(=O)[C@@H]2CCCN2S(=O)(=O)c2cccnc2)C(=O)O)cc1 | 32 nM | 
10 | N=C(N)NCCCCC(=O)Nc1ccc(C[C@H](NC(=O)[C@@H]2CCCN2S(=O)(=O)c2ccc3ccccc3c2)C(=O)O)cc1 | 2500 nM | 
11 | O=C(CCCCNC1=NCCN1)Nc1ccc(C[C@H](NC(=O)[C@@H]2CCCN2S(=O)(=O)c2ccccc2)C(=O)O)cc1 | 0.31 to 0.32 nM | IC50 ([1]; read-out: pIC50 (converted)): 0.316 nM; IC50 [2]: > 10000 nM; IC50 [3]: 200 nM; IC50 [4]: > 10000 nM; IC50 [5]: > 10000 nM
12 | Cc1cc(F)ccc1S(=O)(=O)N1CCC[C@H]1C(=O)N[C@@H](Cc1ccc(NC(=O)CCCCNC(=N)N)cc1)C(=O)O | 500 nM | 
13 | N=C(N)NCCCCC(=O)Nc1ccc(C[C@H](NC(=O)[C@@H]2CCCN2S(=O)(=O)c2ccccc2[N+](=O)[O-])C(=O)O)cc1 | 630 nM | 
14 | Cc1ccc(S(=O)(=O)N2CCC[C@H]2C(=O)N[C@@H](Cc2ccc(NC(=O)CCCCNC(=N)N)cc2)C(=O)O)c2ccccc12 | 6300 nM | 
15 | O=C(CCCNc1ccccn1)Nc1ccc(C[C@H](NC(=O)[C@@H]2CCCN2S(=O)(=O)c2ccccc2)C(=O)O)cc1 | 0.2 nM | IC50 [2]: > 10000 nM; IC50 [3]: > 10000 nM; IC50 [4]: 400 nM; IC50 [5]: > 10000 nM
16 | CN(C)c1cccc2c(S(=O)(=O)N3CCC[C@H]3C(=O)N[C@@H](Cc3ccc(NC(=O)CCCCNC(=N)N)cc3)C(=O)O)cccc12 | 79 nM | 
17 | Cc1cc(C)c(S(=O)(=O)N2CCC[C@H]2C(=O)N[C@@H](Cc2ccc(NC(=O)CCCCNC(=N)N)cc2)C(=O)O)c(C)c1 |  | IC50 ([1]; cho, read-out: IC50): > 10000 nM; IC50 ([1]; read-out: pIC50 (converted)): > 10000 nM
18 | Cc1ccc(NCCCC(=O)Nc2ccc(C[C@H](NC(=O)[C@@H]3CCCN3S(=O)(=O)c3ccccc3)C(=O)O)cc2)nc1 | 320 nM | 

Row | Structure (SMILES) | IC50 ([1]; read-out: IC50) | further results
19 | C[C@@]1(C(=O)N[C@@H](Cc2ccc(NC(=O)CCCCNC(=N)N)cc2)C(=O)O)CCCN1S(=O)(=O)c1ccccc1 |  | IC50 ([1]; cho, read-out: IC50): > 10000 nM; IC50 ([1]; read-out: pIC50 (converted)): > 10000 nM
20 | N=C(N)NCCCCC(=O)Nc1ccc(C[C@H](NC(=O)[C@@H]2CCCN2S(=O)(=O)c2cc(F)cc(F)c2)C(=O)O)cc1 | 40 nM | 
21 | N=C(N)N[C@H]1CC[C@@H](C(=O)Nc2ccc(C[C@H](NC(=O)[C@@H]3CCCN3S(=O)(=O)c3ccccc3)C(=O)O)cc2)CC1 | 2 nM | 
22 | O=C(CCCCNc1ccccn1)Nc1ccc(C[C@H](NC(=O)[C@@H]2CCCN2S(=O)(=O)c2ccccc2)C(=O)O)cc1 | 2 nM | 
23 | N=C(N)Nc1cccc(C(=O)Nc2ccc(C[C@H](NC(=O)[C@@H]3CCCN3S(=O)(=O)c3ccccc3)C(=O)O)cc2)c1 | 0.06 nM | IC50 [2]: 160 nM; IC50 [3]: > 10000 nM; IC50 [4]: 40 nM; IC50 [5]: 63 nM
24 | N=C(N)NCCCCC(=O)Nc1ccc(C[C@H](NC(=O)[C@@H]2CSCN2S(=O)(=O)c2ccccc2)C(=O)O)cc1 | 16 nM | 
25 | N=C(N)Nc1ccc(CC(=O)Nc2ccc(C[C@H](NC(=O)[C@@H]3CCCN3S(=O)(=O)c3ccccc3)C(=O)O)cc2)cc1 | 50 nM | 
26 | N=C(N)NCCCC(=O)Nc1ccc(C[C@H](NC(=O)[C@@H]2CCCCN2S(=O)(=O)c2ccccc2)C(=O)O)cc1 | 0.25 nM | IC50 [2]: 2000 nM; IC50 [3]: 1600 nM; IC50 [4]: 2500 nM; IC50 [5]: 3200 nM
27 | N=C(N)Nc1ccc(C(=O)Nc2ccc(C[C@H](NC(=O)[C@@H]3CCCN3S(=O)(=O)c3ccccc3)C(=O)O)cc2)cc1 | 800 nM | 
28 | O=C(CCCNC1=NCCN1)Nc1ccc(C[C@H](NC(=O)[C@@H]2CCCN2S(=O)(=O)c2ccccc2)C(=O)O)cc1 | 0.13 nM | 
29 | Cc1ccc(S(=O)(=O)N2CCC[C@H]2C(=O)N[C@@H](Cc2ccc(NC(=O)CCCNC(=N)N)cc2)C(=O)O)cc1 | 630 nM | 
30 | CC1(C)SCN(S(=O)(=O)c2ccccc2)[C@@H]1C(=O)N[C@@H](Cc1ccc(NC(=O)CCCCNC(=N)N)cc1)C(=O)O | 2000 nM | 
31 | N=C(N)NCCCCC(=O)Nc1ccc(C[C@H](NC(=O)[C@@H]2C[C@H](F)CN2S(=O)(=O)c2ccccc2)C(=O)O)cc1 | 0.5 nM | 
32 | N=C(N)NCCCCC(=O)Nc1ccc(C[C@H](NC(=O)[C@@H]2C=CCN2S(=O)(=O)c2ccccc2)C(=O)O)cc1 | 800 nM | 
33 | Cc1cccc(NCCCC(=O)Nc2ccc(C[C@H](NC(=O)[C@@H]3CCCN3S(=O)(=O)c3ccccc3)C(=O)O)cc2)n1 | 200 nM | 
34 | N=C(N)NCCCCC(=O)Nc1ccc(C[C@H](NC(=O)[C@@H]2CCCN2S(=O)(=O)c2cccc([N+](=O)[O-])c2)C(=O)O)cc1 | 13 nM | 
35 | N=C(N)NCCCCC(=O)Nc1ccc(C[C@H](NC(=O)[C@@H]2CCN2S(=O)(=O)c2ccccc2)C(=O)O)cc1 | 160 nM | 

Source: ChEMBL document CHEMBL3862028, “Exploring N-Arylsulfonyl-l-proline Scaffold as a Platform for Potent and Selective αvβ1 Integrin Inhibitors” (ACS Med Chem Lett, 2016)
